Measured values: ChEMBL document CHEMBL5154713, “Illuminating a Dark Kinase: Structure-Guided Design, Synthesis, and Evaluation of a Potent Nek1 Inhibitor and Its Effects on the Embryonic Zebrafish Pronephros” (J Med Chem, 2022)

Legend:
[1] = biological target: T1, Serine/threonine-protein kinase Nek1 (Homo sapiens, UniProt Q96PY6); assay: Inhibition of human recombinant NEK1 (1 to 505 residues) using ULight-p70 S6K peptide as substrate incubated for 30 mins by LANCE Ultra TR-FRET assay
T1 sequence (Q96PY6 whole entry): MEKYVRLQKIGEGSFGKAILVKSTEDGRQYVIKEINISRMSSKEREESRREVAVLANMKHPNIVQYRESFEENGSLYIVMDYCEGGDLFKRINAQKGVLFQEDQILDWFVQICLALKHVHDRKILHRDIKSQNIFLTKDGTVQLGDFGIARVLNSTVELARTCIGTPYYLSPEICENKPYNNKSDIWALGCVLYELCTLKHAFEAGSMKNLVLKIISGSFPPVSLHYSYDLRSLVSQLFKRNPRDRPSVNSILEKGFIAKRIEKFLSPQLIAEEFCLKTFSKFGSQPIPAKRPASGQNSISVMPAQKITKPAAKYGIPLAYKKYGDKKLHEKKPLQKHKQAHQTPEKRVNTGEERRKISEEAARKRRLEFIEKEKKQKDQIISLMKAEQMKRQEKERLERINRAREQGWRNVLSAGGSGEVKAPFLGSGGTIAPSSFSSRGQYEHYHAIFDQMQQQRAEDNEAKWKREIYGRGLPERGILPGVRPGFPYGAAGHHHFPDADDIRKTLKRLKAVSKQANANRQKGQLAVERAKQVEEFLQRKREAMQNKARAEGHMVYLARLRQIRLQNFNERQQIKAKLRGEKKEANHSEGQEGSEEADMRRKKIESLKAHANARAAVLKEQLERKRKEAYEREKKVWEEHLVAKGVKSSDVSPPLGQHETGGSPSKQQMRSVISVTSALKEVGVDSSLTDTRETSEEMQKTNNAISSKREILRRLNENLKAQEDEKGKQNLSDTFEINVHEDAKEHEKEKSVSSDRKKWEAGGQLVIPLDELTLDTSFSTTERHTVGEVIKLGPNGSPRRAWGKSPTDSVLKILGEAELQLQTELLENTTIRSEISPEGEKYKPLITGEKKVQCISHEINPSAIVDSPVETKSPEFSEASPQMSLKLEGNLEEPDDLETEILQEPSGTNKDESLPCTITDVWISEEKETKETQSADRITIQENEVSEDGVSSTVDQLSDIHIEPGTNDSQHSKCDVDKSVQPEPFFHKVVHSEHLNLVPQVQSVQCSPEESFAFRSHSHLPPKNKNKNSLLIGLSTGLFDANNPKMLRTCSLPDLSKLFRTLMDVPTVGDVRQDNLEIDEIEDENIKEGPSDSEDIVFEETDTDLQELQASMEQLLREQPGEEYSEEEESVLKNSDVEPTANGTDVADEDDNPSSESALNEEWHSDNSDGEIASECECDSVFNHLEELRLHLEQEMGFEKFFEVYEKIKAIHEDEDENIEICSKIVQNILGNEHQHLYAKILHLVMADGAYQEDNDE
Method in brief: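 Recombinant human Nek1 (1−505, 0.02 nM) in 50 mM HEPES pH 7.5, 1 mM EGTA, 10 mM MgCl2, 0.2 mM DTT, 0.01% Tween20, with 50 nM ULight-p70 S6K peptide and 60 μM ATP, 30 min at 22 °C. Stopped with EDTA plus Eu anti-phospho antibody, 1 h signal development. Ten half-log concentrations from 30 μM (10 μM for some) to 1 nM. Mean of two experiments.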

[2] = biological target: Tyrosine-protein kinase Lyn (Homo sapiens) (UniProt P07948); assay: Inhibition of recombinant human Lyn assessed as residual activity at 1 uM using poly(Glu, Tyr) 4:1 as substrate after 40 mins in presence of [gamma-33ATP] by scintillation counting based radiometry assay relative to control
Method in brief: (§1)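 Commercial radiometric panel of 50 kinases. Each recombinant human kinase was tested at a single compound concentration of 1 μM. ATP was set within 15 μM of the apparent Km for ATP for each kinase. Residual activity is relative to control and is the mean of two independent experiments.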

[3] = biological target: Serine/threonine-protein kinase Nek3 (Homo sapiens) (UniProt P51956); assay: Inhibition of recombinant full-length human NEK3 assessed as residual activity at 1 uM using myelin basic protein as substrate measured after 40 mins in presence of [gamma33P]ATP by radiometric scintillation counting method relative to control; method in brief: as §1
[4] = biological target: Tyrosine-protein kinase SYK (Homo sapiens) (UniProt P43405); assay: Inhibition of recombinant full-length human Syk at 1 uM assessed as residual activity at 1 uM using poly(Glu, Tyr) 4:1 as substrate measured after 40 mins in presence of [gamma33P]ATP by radiometric scintillation counting method relative to control; method in brief: as §1
[5] = biological target: Serine/threonine-protein kinase Chk1 (Homo sapiens) (UniProt O14757); assay: Inhibition of human full length recombinant CHK1 assessed as residual activity at 1 uM using KKKVSRSGLYRSPSMPENLNRPR as substrate incubated for 40 mins in presence of [gamma 33P]-ATP by radiometric scintillation counting assay relative to control; method in brief: as §1
[6] = biological target: Inhibitor of nuclear factor kappa-B kinase subunit epsilon (Homo sapiens) (UniProt Q14164); assay: Inhibition of human full length recombinant IKKepsilon assessed as residual activity at 1 uM using casein as substrate incubated for 40 mins in presence of [gamma 33P]-ATP by radiometric scintillation counting assay relative to control; method in brief: as §1
[7] = system: Tyrosine-protein kinase ABL1 (Homo sapiens), P00519 [Q252H]; assay: Inhibition of human Abl Q252H mutant (27 to end residues) assessed as residual activity at 1 uM using EAIYAAPFAKKK as substrate incubated for 40 mins in presence of [gamma 33P]-ATP by radiometric scintillation counting assay relative to control; method in brief: as §1
[8] = biological target: Phosphatidylinositol 4,5-bisphosphate 3-kinase catalytic subunit alpha isoform (Homo sapiens) (UniProt P42336); assay: Inhibition of human full length recombinant PI3Kalpha assessed as residual activity at 1 uM using phosphatidylinositol 4,5-bisphosphate as substrate incubated for 40 mins in presence of ATP by HTRF assay relative to control
[9] = Toxicity in wild-type Zebrafish embryos assessed as effect on body curvature at 0.05 to 30 uM measured upto 120 hrs; set-up: species or system Danio rerio; settings: in vivo, dose 0.05-30 µM
Method in brief: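 Wild-type embryos, 15 per group with intact chorions, dosed at 6 hpf with 0.05–30 μM final concentrations in E3, diluted from a DMSO stock. Survival checked every 24 h by heartbeat over 120 h, and phenotypes assessed visually. At least triplicate, 5 replicates at 30 μM.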

[10] = Toxicity in fluorescence-labelled Zebrafish pronephron assessed as increase in growth of fluid-filled cysts at 10 to 20 uM; set-up: species or system Danio rerio; settings: in vivo, dose 10-20 µM
Method in brief: (§2)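 Wild-type embryos exposed from 6 hpf to E3/0.2% DMSO controls or 10 and 20 μM compound, in E3 with 75 μM PTU. At 48 h, 100 nM PT-Yellow for 20 min, washed, then returned to compound up to 96 h total. Anesthetized embryos imaged in agarose molds by widefield microscopy, 33 Z-slices. Tubule fluorescence and area quantified from summed deconvolved projections. n = 3–5.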

[11] = Toxicity in fluorescence-labelled Zebrafish pronephron assessed as increase in impaired renal clearance at 10 to 20 uM; set-up: species or system Danio rerio; settings: in vivo, dose 10-20 µM; method in brief: as §2

Chain of Tyrosine-protein kinase Lyn (Homo sapiens) (P07948 2-512 limits assumed): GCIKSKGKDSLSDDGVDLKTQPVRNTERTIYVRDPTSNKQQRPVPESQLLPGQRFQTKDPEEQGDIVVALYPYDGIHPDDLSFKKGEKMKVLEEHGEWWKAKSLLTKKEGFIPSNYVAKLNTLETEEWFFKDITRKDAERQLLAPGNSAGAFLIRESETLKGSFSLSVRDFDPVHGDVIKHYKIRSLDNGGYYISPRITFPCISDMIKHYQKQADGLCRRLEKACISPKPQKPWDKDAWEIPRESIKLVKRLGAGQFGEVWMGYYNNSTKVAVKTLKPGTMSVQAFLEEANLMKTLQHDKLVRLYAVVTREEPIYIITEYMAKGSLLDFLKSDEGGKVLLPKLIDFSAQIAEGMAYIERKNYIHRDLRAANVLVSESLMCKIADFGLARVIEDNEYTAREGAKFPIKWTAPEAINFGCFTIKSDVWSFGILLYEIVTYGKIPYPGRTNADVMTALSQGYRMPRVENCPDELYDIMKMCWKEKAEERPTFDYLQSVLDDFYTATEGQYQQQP
Chain of Serine/threonine-protein kinase Chk1 (Homo sapiens) (O14757 whole entry): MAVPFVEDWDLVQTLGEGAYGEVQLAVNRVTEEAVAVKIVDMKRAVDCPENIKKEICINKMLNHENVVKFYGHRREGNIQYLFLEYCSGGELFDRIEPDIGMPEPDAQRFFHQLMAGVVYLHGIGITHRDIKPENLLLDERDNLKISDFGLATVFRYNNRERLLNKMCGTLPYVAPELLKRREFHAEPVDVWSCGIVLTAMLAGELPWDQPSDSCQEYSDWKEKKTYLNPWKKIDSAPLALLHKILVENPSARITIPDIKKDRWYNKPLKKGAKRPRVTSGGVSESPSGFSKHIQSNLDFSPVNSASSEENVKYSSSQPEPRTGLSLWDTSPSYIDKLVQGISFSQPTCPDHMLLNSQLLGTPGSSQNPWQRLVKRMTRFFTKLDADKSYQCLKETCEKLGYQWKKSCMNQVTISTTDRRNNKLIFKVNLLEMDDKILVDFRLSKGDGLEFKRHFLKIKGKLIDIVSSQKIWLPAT
Chain of Serine/threonine-protein kinase Nek3 (Homo sapiens) (P51956 whole entry): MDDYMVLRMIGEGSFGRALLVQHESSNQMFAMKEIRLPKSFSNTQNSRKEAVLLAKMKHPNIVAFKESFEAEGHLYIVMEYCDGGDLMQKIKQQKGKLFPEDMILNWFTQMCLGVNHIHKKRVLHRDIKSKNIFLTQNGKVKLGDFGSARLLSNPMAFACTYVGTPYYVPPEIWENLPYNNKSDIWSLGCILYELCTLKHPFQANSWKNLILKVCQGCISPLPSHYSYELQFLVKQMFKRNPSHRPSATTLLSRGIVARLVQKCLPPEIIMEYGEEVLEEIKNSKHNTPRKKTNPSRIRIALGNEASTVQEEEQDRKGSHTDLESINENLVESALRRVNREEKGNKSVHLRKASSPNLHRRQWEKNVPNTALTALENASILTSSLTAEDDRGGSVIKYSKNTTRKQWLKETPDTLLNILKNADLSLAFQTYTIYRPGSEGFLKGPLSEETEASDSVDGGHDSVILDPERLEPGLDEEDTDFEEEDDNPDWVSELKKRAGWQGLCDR
Chain of Inhibitor of nuclear factor kappa-B kinase subunit epsilon (Homo sapiens) (Q14164 whole entry): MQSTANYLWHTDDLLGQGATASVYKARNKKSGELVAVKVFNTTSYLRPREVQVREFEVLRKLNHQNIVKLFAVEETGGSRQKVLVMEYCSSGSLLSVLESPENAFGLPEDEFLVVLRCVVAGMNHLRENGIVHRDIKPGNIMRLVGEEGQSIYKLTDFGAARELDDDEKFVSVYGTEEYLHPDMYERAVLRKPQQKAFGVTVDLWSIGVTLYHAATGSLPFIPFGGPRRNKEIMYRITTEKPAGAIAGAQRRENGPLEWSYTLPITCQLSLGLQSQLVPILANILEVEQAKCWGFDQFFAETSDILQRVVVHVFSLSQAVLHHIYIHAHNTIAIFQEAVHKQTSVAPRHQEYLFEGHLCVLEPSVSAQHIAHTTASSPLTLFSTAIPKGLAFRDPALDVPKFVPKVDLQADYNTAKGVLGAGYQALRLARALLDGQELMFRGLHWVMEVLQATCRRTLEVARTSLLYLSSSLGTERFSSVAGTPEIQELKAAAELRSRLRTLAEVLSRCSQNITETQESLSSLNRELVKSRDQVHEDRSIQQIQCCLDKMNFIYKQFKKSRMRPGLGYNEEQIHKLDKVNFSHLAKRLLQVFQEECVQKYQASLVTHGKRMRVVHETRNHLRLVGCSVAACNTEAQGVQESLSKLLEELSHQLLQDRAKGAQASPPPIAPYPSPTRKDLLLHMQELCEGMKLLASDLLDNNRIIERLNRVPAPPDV
Chain of Phosphatidylinositol 4,5-bisphosphate 3-kinase catalytic subunit alpha isoform (Homo sapiens) (P42336 whole entry, canonical isoform): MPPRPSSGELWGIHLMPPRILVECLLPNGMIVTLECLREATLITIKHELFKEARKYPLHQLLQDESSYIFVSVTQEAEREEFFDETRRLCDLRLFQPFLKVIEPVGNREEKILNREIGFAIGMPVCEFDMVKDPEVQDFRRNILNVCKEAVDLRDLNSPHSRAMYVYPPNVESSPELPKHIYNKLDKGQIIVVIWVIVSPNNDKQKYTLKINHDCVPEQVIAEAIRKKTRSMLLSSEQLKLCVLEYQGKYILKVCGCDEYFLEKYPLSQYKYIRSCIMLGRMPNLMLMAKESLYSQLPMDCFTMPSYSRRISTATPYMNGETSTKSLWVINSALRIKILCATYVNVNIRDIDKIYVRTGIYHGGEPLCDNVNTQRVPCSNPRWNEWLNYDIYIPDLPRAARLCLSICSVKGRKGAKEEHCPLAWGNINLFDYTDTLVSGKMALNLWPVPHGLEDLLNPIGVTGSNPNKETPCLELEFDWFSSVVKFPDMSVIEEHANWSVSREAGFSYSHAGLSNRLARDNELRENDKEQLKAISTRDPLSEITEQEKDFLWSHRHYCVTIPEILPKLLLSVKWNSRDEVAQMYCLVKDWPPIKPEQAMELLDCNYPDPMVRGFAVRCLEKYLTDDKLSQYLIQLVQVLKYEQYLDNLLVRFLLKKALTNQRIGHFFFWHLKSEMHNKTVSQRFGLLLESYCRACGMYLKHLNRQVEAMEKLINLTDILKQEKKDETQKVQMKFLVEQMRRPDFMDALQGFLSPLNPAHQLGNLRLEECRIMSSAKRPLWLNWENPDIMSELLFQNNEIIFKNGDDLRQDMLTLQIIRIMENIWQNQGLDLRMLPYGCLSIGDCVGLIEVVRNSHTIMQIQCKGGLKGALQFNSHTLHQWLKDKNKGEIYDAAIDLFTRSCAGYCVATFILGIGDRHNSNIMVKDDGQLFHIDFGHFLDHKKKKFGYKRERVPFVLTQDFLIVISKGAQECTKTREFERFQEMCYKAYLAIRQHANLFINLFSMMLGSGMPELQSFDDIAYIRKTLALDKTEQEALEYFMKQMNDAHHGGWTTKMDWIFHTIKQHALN

Question: What does the source list for O=S(=O)(N[C@@H](CO)Cc1c[nH]c2ccccc12)c1ccc(-c2ccnc3[nH]ccc23)cc1?
Answer: IC50 [1]: 330 nM; Activity [2]: > 75%; Activity [3]: > 75%; Activity [4]: > 75%; Activity [5]: > 75%; Activity [6]: > 75%; Activity [7]: > 75%; Activity [8]: > 75%; Activity [9]: Non-Toxic; Activity [10]: Toxic; Activity [11]: Toxic
